From paper PMC4388048 (Journal of medicinal chemistry, 2015) come the findings set out here.

The format of data set [1] is in vivo. Conditions: CD-1 mice, 10 nmol intravenously, 4 h postinjection, N = 5. Summed up: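 Anesthetised male CD-1 mice (~25 g; ketamine/xylazine i.p.) received test fluorophore intravenously. After 4 h of imaging, urine was collected from the bladder. Urine volume and optical absorbance were measured to estimate the amount of injected dye excreted.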
The nature of data set [2]: Optical properties in 100% FBS. The data set is classed as physicochemical. Conditions: pH 7.4, 37 °C. Summed up: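 Absorbance (200–1100 nm) and fluorescence (350–1000 nm) spectra were recorded for 1 µM test dye in 100% FBS, pH 7.4, using fibre-optic spectrometers. Excitation was 8 mW from a 655 or 765 nm laser diode, chosen by structure. Quantum yield was calibrated against oxazine 725 in ethylene glycol (QY 19%) and ICG in DMSO (QY 13%), with absorbance matched at 655 and 765 nm.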

Data set [3] can be described thus: Optical stability in serum. It is filed as in vitro ADME, fetal bovine serum. Conditions: 100% FBS, pH 7.4, 37 °C, 24 h.
Data set [4] is described as follows: In vivo biodistribution and clearance by real-time NIR fluorescence imaging. To be noted: CD-1 mice, 10 nmol intravenously, imaging over 4 h. Summed up: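 Male CD-1 mice (~25 g) were anesthetised with ketamine 100 mg/kg and xylazine 10 mg/kg i.p., then given 10 nmol of test fluorophore intravenously. Real-time FLARE imaging used 760 nm excitation at 11 mW/cm2 with white light (400–650 nm). Colour and NIR images were acquired together at up to 15 Hz. Resected organs were also imaged. Exposure and normalisation were held constant.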

As for `CC1(C)C(/C=C/C=C/C=C/C=C2\N(CCCCS(=O)(=O)O)c3ccc4ccccc4c3C2(C)C)=[N+](CCCCS(=O)(=O)[O-])c2ccc3ccccc3c21` [ICG, indocyanine green], the “Renal excretion amount in urine” value in data set [1] was 3 % ID.
Consider `Br.Br.CC1(C)C(/C=C/C2=C(Oc3ccc(CCN)cc3)C(=C/C=C3/N(CCC[N+](C)(C)C)c4ccc(S(=O)(=O)[O-])cc4C3(C)C)/CCC2)=[N+](CCC[N+](C)(C)C)c2ccc(S(=O)(=O)[O-])cc21.[Br-]` [compound 4, Mono(2-((E)-2-((E)-2-(4-(2-aminoethyl)phenoxy)-3-((E)-2-(3,3-dimethyl-5-sulfonato-1-(3-(trimethylammonio)propyl)-indolin-2-ylidene)ethylidene)cyclohex-1-en-1-yl)vinyl)-3,3-dimethyl-1-(3-(trimethylammonio)propyl)-3H-indol-1-ium-5-sulfonate) Tribromide], for which, in data set [2], the molar extinction coefficient result is on record as “highest” and the quantum yield result is listed as “highest”. Besides, in data set [3], the “Optical stability in serum” value was “least stable”.
Consider `Br.Br.CC1(C)C(/C=C/C2=C(Sc3ccc(C(=O)O)cc3)C(=C/C=C3/N(CCC[N+](C)(C)C)c4ccc(S(=O)(=O)[O-])cc4C3(C)C)/CCC2)=[N+](CCC[N+](C)(C)C)c2ccc(S(=O)(=O)[O-])cc21.[Br-]` [compound 8, Mono(2-((E)-2-((E)-2-((4-carboxyphenyl)thio)-3-((E)-2-(3,3-dimethyl-5-sulfonato-1-(3-(trimethylammonio)propyl)indolin-2-ylidene)ethylidene)cyclohex-1-en-1-yl)vinyl)-3,3-dimethyl-1-(3-(trimethylammonio)propyl)-3H-indol-1-ium-5-sulfonate) Tribromide], for which, in data set [4], the uptake in liver result is given as “weak uptake in liver”.
As to “Mono(2-((E)-2-((E)-2-((4-(aminomethyl)phenyl)thio)-3-((E)-2-(3,3-dimethyl-5-sulfonato-1-(3-(trimethylammonio)propyl)indolin-2-ylidene)ethylidene)cyclohex-1-en-1-yl)vinyl)-3,3-dimethyl-1-(3-(trimethylammonio)propyl)-3H-indol-1-ium-5-sulfonate) Tribromide [compound 11]”, the “Optical stability in serum” value in data set [3] is reported as “increased stability”.
With “Mono(2-((E)-2-((E)-2-((4-(carboxymethyl)phenyl)thio)-3-((E)-2-(3,3-dimethyl-5-sulfonato-1-(3-(trimethylammonio)propyl)indolin-2-ylidene)ethylidene)cyclohex-1-en-1-yl)vinyl)-3,3-dimethyl-1-(3-(trimethylammonio)propyl)-3H-indol-1-ium-5-sulfonate) Tribromide [compound 9]”, the uptake in liver result in data set [4] is “weak uptake in liver”. The “Optical stability in serum” value in data set [3] is “increased stability”.
